KCNK3 block: human KCNK3 channel inhibition, primary screen; CHO-KCNK3 thallium flux, FluxOR fluorescence; hits give low values; B-score at 10 µM; hit rate 0.84% among 340,000; AID 602410;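 active means B-score under library mean minus 4 SD, starting fluorescence ratio at most library mean plus 5 SD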;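 further: more negative B-score means stronger inhibition of thallium flux through KCNK3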
Target sequence (O14649 whole entry, looked up): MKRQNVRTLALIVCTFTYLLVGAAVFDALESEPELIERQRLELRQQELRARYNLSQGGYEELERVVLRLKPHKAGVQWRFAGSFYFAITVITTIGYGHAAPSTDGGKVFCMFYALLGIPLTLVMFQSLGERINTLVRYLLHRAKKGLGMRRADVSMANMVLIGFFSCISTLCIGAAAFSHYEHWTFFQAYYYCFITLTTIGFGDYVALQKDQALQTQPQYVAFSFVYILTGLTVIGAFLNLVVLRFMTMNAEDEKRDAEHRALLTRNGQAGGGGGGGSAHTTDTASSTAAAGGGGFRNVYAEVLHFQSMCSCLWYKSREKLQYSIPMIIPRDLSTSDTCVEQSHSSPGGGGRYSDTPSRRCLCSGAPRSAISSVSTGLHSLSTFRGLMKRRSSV
Kir21 inh: blocks the mouse Kir2.1 inward-rectifier potassium channel. HEK293-Kir2.1, FluxOR thallium flux fluorescence; hits give low values. hit rate 0.85% among 310,000. B-score at 10 µM. P35561;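 active means fluorescence ratio B-score at or below minus 3 SD of library scores, with starting-brightness B-score within 2 SD, cut at about -4.2 in these data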;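 further: channel flux triggered by added potassium and thallium sulfate stimulus; B-score of peak minus minimum fluorescence over baseline after thallium stimulus; more negative B-score means stronger Kir2.1 block with less thallium influx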
KCNQ1 block: blocks the human KCNQ1 potassium channel. CHO-K1 KCNQ1, FluxOR thallium flux fluorescence; hits give high values. B-score at 10 µM. hit rate 1.3% among 310,000. AID 2642;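 active means compounds whose thallium flux B-score, printed positive for inhibition, exceeds three library SD while starting fluorescence stays within three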;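 further: channel opened by potassium depolarization with thallium stimulus after 20 min compound exposure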
KCNK9 inh: blocks the human KCNK9 two-pore domain potassium channel. Q9NPC2. HEK293 KCNK9, FluxOR thallium flux fluorescence; hits give low values. B-score at 10 µM. AID 488922. hit rate 1.2% among 310,000;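 active means ratio B-score over 3 SD below the library mean, with starting fluorescence within 5 SD of its mean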;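 further: negative B-score means less thallium flux so channel inhibition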
KCNQ1 pot: human KCNQ1 channel potentiation or activation. CHO-K1 KCNQ1, thallium flux FluxOR fluorescence; hits give high values. hit rate 0.35% among 310,000. B-score at 10 µM;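 active means fluorescence ratio B-score, a plate-corrected score, at least three library SD, with initial intensity B-score within 5 SD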
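Test system: CHO-K1 cells stably expressing KCNQ1 / Medium: assay buffer / Also added: depolarizing K+/Tl+ stimulus, K2SO4 and Tl2SO4 each 12.5 mM in 5x stock / Incubation: 90 min dye loading and 20 min compound exposure, both at room temperature / Signal: thallium influx via FluxOR fluorescence, kinetic imaging / Evaluation: B score of baseline-normalized fluorescence ratio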
hERG rescue: hERG (human) protection from proarrhythmic block | Q12809 | CHO-hERG, FluxOR thallium flux, dofetilide IC70 present | activation (rescue from dofetilide block), less the hit threshold, % at 10 µM | hit rate 0.51% among 310,000 | AID 1511;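 active means activation above the mean of controls blocked by dofetilide plus 5 SD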;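 further: thallium influx through hERG after potassium depolarization seen as dye fluorescence rise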
Of the large screens only hits and unclear results are named; the others gave an inactive call. In the library only some 3.7% were active in any assay of this set; here they are far more common.

CC1C(=O)N2CCCc3cc(NC(=O)C(=O)NCCc4ccccc4)cc1c32 (stereo not drawn)	none
COc1ccc(C)cc1-n1c(=O)c2ccccc2c2ccccc2c1=O	KCNK9 inh -8.03
Cc1nc(C)c(C(=O)OCC(=O)N(C)c2ccccc2)s1	none (no result: Kir21 inh, KCNQ1 block, KCNK9 inh, KCNQ1 pot, hERG rescue)
O=C(Cc1ccc(NC(=O)C2CCCN(C(=O)c3ccccc3)C2)cc1)Nc1ccc(C(=O)N2CCOCC2)cc1 (stereo not drawn)	none (no result: Kir21 inh, KCNQ1 block, KCNK9 inh, KCNQ1 pot, hERG rescue)
O=C(Cc1cn(Cc2cccc(Cl)c2)c2ccccc12)N1CCCC1	Kir21 inh -5.2
CC(C)Oc1ccc(C(CC(=O)NCc2ccco2)c2ccccc2)cc1 (stereo not drawn)	KCNK9 inh -7.18
CCN(CC)c1ccc(NC(=S)NC(=O)c2cccs2)cc1	hERG rescue 6.5
CC(NC(=S)NCCc1ccccc1)C(c1cccs1)N1CCN(Cc2ccccc2)CC1 (stereo not drawn)	KCNQ1 block 6
CNC(=O)CN(c1cccc2ccccc12)S(C)(=O)=O	hERG rescue 7.0
CC(=O)NC(CC(=O)OCC(=O)N1CCN(S(=O)(=O)c2ccc(C)cc2C)CC1)c1ccccc1 (stereo not drawn)	none (no result: Kir21 inh, KCNQ1 block, KCNK9 inh, KCNQ1 pot, hERG rescue)
Cc1ccc(C)c(Cn2c(O)c(N=NC(=S)Nc3ccccc3F)c3ccccc32)c1	hERG rescue 4.7
O=C(NC(=S)N(CCc1ccccc1)CCc1ccccc1)c1ccco1	KCNQ1 pot 47, hERG rescue 37
Nc1cc(=O)[nH]c(SCc2nc3ccccc3n2Cc2ccccc2)n1	hERG rescue 6.1
CCCCN1C2=C(C(=O)CCC2)C(c2ccc(Cl)c(Cl)c2)C2=C1c1ccccc1C2=O (stereo not drawn)	KCNK3 block -9.89
O=[N+]([O-])c1ccc2[nH]c(=S)sc2c1	none (no result: Kir21 inh, KCNQ1 block, KCNK9 inh, KCNQ1 pot, hERG rescue)
COCCn1c(SCC(=O)Nc2nc(C)c(Cl)cc2Cl)nc2ccccc21	Kir21 inh -6.3
CCOC(=O)C1(Cc2ccccc2)CCN(Cc2cn[nH]c2-c2ccccc2)CC1	Kir21 inh -4.8
CC(C)C1Cc2c(sc3[nH]c(=S)n(Cc4ccccc4)c(=O)c23)CO1 (stereo not drawn)	KCNQ1 pot 26, hERG rescue 8.8
CCN(CC(=O)NCc1cccs1)C(=O)c1ccc(S(=O)(=O)Nc2ccccc2F)cc1	none
CN(CC(=O)Nc1ccc2c(c1)OCO2)S(=O)(=O)c1cccs1	none
CC(C)(C)c1cc(O)c(C(C)(C)C)cc1O	KCNK9 inh -8.51, KCNQ1 pot 8 (no result: KCNK3 block)
CCC(C)N1CCN(C(=O)c2cc(OC)cc(OC)c2)CC1 (stereo not drawn)	hERG rescue 5.2
O=C(c1cccc(C(F)(F)F)c1)c1c[nH]c(C(=O)NCC2CCCO2)c1 (stereo not drawn)	none
Cc1ccc(-c2nc3ncccc3o2)cc1NC(=O)c1cc2ccccc2o1	none
CCCC/C(O)=C1\C(=O)CCCC1=NCCc1c(C)[nH]c2ccc(OC)cc12	none
CC(C)C1Cc2c(sc(NC(=S)NC(=O)c3ccccc3)c2C#N)CO1 (stereo not drawn)	none
COc1ccc(Cl)cc1N(C)C(=O)CCNC(=O)Cn1cnc2ccccc2c1=O	hERG rescue 5.0
CCNC(=S)N=Nc1c(O)n(Cc2ccc(Cl)cc2)c2ccccc12	KCNQ1 pot 18
COc1cc2c(cc1OC)CN(c1ccc(C(N)=O)cc1[N+](=O)[O-])CC2	none
Brc1ccc2c(c1)OCCOCCOc1cc(Br)ccc1OCCOCCOCCO2	KCNQ1 block 6, KCNK9 inh -7.69
COc1ccc(CC(=O)Nc2nnc(SCC(=O)NCc3ccco3)s2)cc1OC	none
Cn1nc([N+](=O)[O-])c(C(C#N)c2nc3ccccc3n2C)c(Cl)c1=O (stereo not drawn)	KCNQ1 block 6
Cc1cc(C(=O)N2CCCC(C(=O)c3ccc(Cl)cc3C)C2)no1 (stereo not drawn)	none
O=C(Nc1ccccc1O)C(c1ccccc1)c1ccccc1	KCNQ1 block 6
Cc1nc(/C=C\C(=O)O)c2cc(C)oc2n1	none
COc1ccc(CNc2nc3ccccc3n2CCN2CCCCC2)cc1	none
COCO/C=C(\NC(C)=O)c1ccccc1	none (no result: Kir21 inh, KCNQ1 block, KCNK9 inh, KCNQ1 pot, hERG rescue)
Cc1cc(C)n2nc(C(=O)OCC(=O)N3CCC3)nc2n1	hERG rescue 5.3
COc1cccc(-c2nn(C)c3sc(C(=O)Nc4ccc5c(c4)OCCO5)cc23)c1	none
CCOC(=O)CC(NC(=O)c1cccs1)c1ccc(OCC)cc1 (stereo not drawn)	hERG rescue 8.6

Assay outcomes as filed in PubChem.
